Measured values published in ChEMBL document CHEMBL1126147 (J Med Chem, 1992).
Calls of active or inactive are those of the source. The rule behind the calls is not given here.

What was measured:
[1] = molecular target: T1, Aldo-keto reductase family 1 member B1 (Homo sapiens, UniProt P15121); experiment: In vitro inhibitory activity against aldose reductase isolated from human placenta
Rattus norvegicus [2] = experiment: In vivo inhibition of sorbitol accumulation in the sciatic nerve in streptozotocin induced diabetic rat model at a concentration of 10 mg/kg; format: functional
In short: (§1)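 Rats (n = 4) were made diabetic with a single iv dose of streptozotocin (86 mg/kg). Compound was given by oral gavage at 4, 7 and 24 h. Animals were killed at 27 h and sciatic nerve sorbitol measured. Percent inhibition is relative to untreated diabetic rats (n = 4), with significance by Student's t test (p < 0.05).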

Rattus norvegicus [3] = experiment: In vivo inhibition of sorbitol accumulation in the sciatic nerve in streptozotocin induced diabetic rat model at a concentration of 100 mg/kg; format: functional; in short: as §1
Rattus norvegicus [4] = experiment: In vivo inhibition of sorbitol accumulation in the sciatic nerve in streptozotocin induced diabetic rat model at a concentration of 10 mg/kg; NS=not significant; format: functional, organism-based; parameters: dose 10 mg/kg; in short: as §1
Rattus norvegicus [5] = experiment: In vivo inhibition of sorbitol accumulation in the sciatic nerve in streptozotocin induced diabetic rat model at a concentration of 25 mg/kg; format: functional; in short: as §1
[6] = molecular target: T1, Aldo-keto reductase family 1 member B1; experiment: In vitro inhibitory activity against aldose reductase isolated from human placenta at 10e-5 M
In short: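 Aldose reductase purified from human placenta; DL-glyceraldehyde as substrate with NADPH as cofactor; enzyme inhibition measured in vitro.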

Rattus norvegicus [7] = experiment: In vivo inhibition of sorbitol accumulation in the sciatic nerve in streptozotocin induced diabetic rat model at a concentration of 25 mg/kg; NS=not significant; format: functional, organism-based; parameters: dose 25 mg/kg; in short: as §1

Compound | IC50 [1] [nM] | also measured
O=C(O)Cc1nn(Cc2cc3c(Cl)cccc3s2)c(=O)c2ccccc12 | 110 | 
O=C(O)Cc1nn(Cc2nc3cc(C(F)(F)F)ccc3o2)c(=O)c2ccccc12 | 31 | inhibition in vivo at 10 mg/kg (Rattus norvegicus [2]): 32%
O=C(O)Cc1nn(Cc2nc3cc4ccccc4cc3o2)c(=O)c2ccccc12 | 3000 | 
O=C(O)Cc1nn(Cc2cc3ccccc3s2)c(=O)c2ccccc12 | 120 | inhibition in vivo at 100 mg/kg (Rattus norvegicus [3]): 77%
O=C(O)Cc1nn(Cc2nc3cc(Cl)cc(Cl)c3o2)c(=O)c2ccccc12 | 32 | inhibition in vivo at 10 mg/kg (Rattus norvegicus [2]): 63%
O=C(O)Cc1nn(Cc2nc(-c3ccccn3)no2)c(=O)c2ccccc12 | 156 | inhibition (Rattus norvegicus [4]): inactive
O=C(O)Cc1nn(Cc2nc3ccccc3o2)c(=O)c2ccccc12 | 89 | 
O=C(O)Cc1nn(Cc2nc(-c3ccccc3C(F)(F)F)no2)c(=O)c2ccccc12 | 220 | inhibition in vivo at 25 mg/kg (Rattus norvegicus [5]): 60%
O=C(O)Cc1nn(Cc2nc(-c3ccccc3Cl)ns2)c(=O)c2ccccc12 | 1100 | 
O=C(O)Cc1nn(Cc2nc(-c3cccc(F)c3F)no2)c(=O)c2ccccc12 | 19 | inhibition in vivo at 25 mg/kg (Rattus norvegicus [5]): 89%
O=C(O)Cc1nn(Cc2nc3cc(Br)ccc3o2)c(=O)c2ccccc12 | 27 | inhibition in vivo at 10 mg/kg (Rattus norvegicus [2]): 67%
O=C(O)Cc1nn(CC(=O)Nc2ccc(Cl)cc2)c(=O)c2ccccc12 | 440 | 
O=C(O)Cc1nn(CC(=O)Nc2cc(C(F)(F)F)ccc2Br)c(=O)c2ccccc12 | 28 | 
O=C(O)Cc1nn(CC(=O)Nc2cc(C(F)(F)F)cc(C(F)(F)F)c2)c(=O)c2ccccc12 | 1100 | 
O=C(O)Cc1nn(Cc2cc3cc(Cl)ccc3o2)c(=O)c2ccccc12 | 150 | 
O=C(O)Cc1nn(CC(=O)Nc2cc(F)cc(F)c2O)c(=O)c2ccccc12 | 170 | 
COc1cc(NC(=O)Cn2nc(CC(=O)O)c3ccccc3c2=O)cc(OC)c1OC |  | inhibition [6]: 20%
O=C(O)Cc1nn(Cc2nc3cc(C(F)(F)F)ccc3s2)c(=O)c2ccccc12 [ZOPOLRESTAT] |  | inhibition in vivo at 10 mg/kg (Rattus norvegicus [2]): 80%
O=C(O)Cc1nn(CC(=O)Nc2ccccc2)c(=O)c2ccccc12 | 4900 | 
O=C(O)Cc1nn(Cc2nc(-c3ccc(Br)cc3)no2)c(=O)c2ccccc12 | 4600 | 
O=C(O)Cc1nn(CC(=O)Nc2cc(C(F)(F)F)ccc2O)c(=O)c2ccccc12 | 200 | 
O=C(O)Cc1nn(Cc2nc3cc(F)cc(F)c3o2)c(=O)c2ccccc12 | 3.2 | inhibition in vivo at 10 mg/kg (Rattus norvegicus [2]): 78%

Compound | IC50 [1] [nM] | also measured
O=C(O)Cc1nn(Cc2nc3cc(Cl)ccc3o2)c(=O)c2ccccc12 | 78 | inhibition in vivo at 10 mg/kg (Rattus norvegicus [2]): 72%
O=C(O)Cc1nn(Cc2noc(-c3ccccc3C(F)(F)F)n2)c(=O)c2ccccc12 | 470 | 
O=C(O)Cc1nn(C/C(S)=N/c2cccc(C(F)(F)F)c2)c(=O)c2ccccc12 | 52 | 
O=C(O)Cc1nn(Cc2snc3ccccc23)c(=O)c2ccccc12 | 720 | 
O=C(O)Cc1nn(Cc2cc3cccnc3s2)c(=O)c2ccccc12 | 420 | inhibition (Rattus norvegicus [7]): inactive
O=C(O)Cc1nn(Cc2nc3ccc(Br)cc3o2)c(=O)c2ccccc12 | 540 | 
O=C(O)Cc1nn(Cc2cc3cc([N+](=O)[O-])ccc3s2)c(=O)c2ccccc12 | 2200 | inhibition (Rattus norvegicus [4]): inactive
O=C(O)Cc1nn(CC(=O)Nc2ccc(C(F)(F)F)cc2)c(=O)c2ccccc12 | 2100 | 
O=C(O)Cc1nn(Cc2cn3ccc(Cl)cc3n2)c(=O)c2ccccc12 | 37 | 
O=C(O)Cc1nn(CC(=O)Nc2cccc(Cl)c2)c(=O)c2ccccc12 | 13 | 
O=C(O)Cc1nn(Cc2nc(-c3ccccc3Br)no2)c(=O)c2ccccc12 | 6.5 | inhibition in vivo at 10 mg/kg (Rattus norvegicus [2]): 27%
COc1ccccc1-c1noc(Cn2nc(CC(=O)O)c3ccccc3c2=O)n1 | 470 | inhibition (Rattus norvegicus [7]): inactive
O=C(O)Cc1nn(Cc2csnc2-c2ccccc2)c(=O)c2ccccc12 | 10000 | 
O=C(O)Cc1nn(Cc2ccc3ccccc3n2)c(=O)c2ccccc12 | 59000 | 
O=C(O)Cc1nn(Cc2cc(-c3ccccc3)ns2)c(=O)c2ccccc12 | 670 | 
O=C(O)Cc1nn(CC(=S)Nc2cc(C(F)(F)F)ccc2Br)c(=O)c2ccccc12 | 200 | 
O=C(O)Cc1nn(Cc2nnc(-c3ccccc3)o2)c(=O)c2ccccc12 | 3100 | 
O=C(O)Cc1nn(C/C(S)=N/c2cccc(Cl)c2)c(=O)c2ccccc12 | 50 | 
O=C(O)Cc1nn(Cc2nc(-c3ccc(F)cc3F)no2)c(=O)c2ccccc12 | 630 | inhibition in vivo at 25 mg/kg (Rattus norvegicus [5]): 46%
O=C(O)Cc1nn(Cc2csc(-c3ccccc3F)n2)c(=O)c2ccccc12 | 460 | 
O=C(O)Cc1nn(CC(=O)Nc2ccccc2C(F)(F)F)c(=O)c2ccccc12 | 5900 | 
O=C(O)Cc1nn(CC(=O)Nc2cc(C(F)(F)F)cc(C(F)(F)F)c2Br)c(=O)c2ccccc12 | 2200 | 

Compound | IC50 [1] [nM] | also measured
O=C(O)Cc1nn(CC(=O)Nc2ccccc2Cl)c(=O)c2ccccc12 | 430 | 
O=C(O)Cc1nn(Cc2nc(-c3ccccc3)cs2)c(=O)c2ccccc12 | 34 | 
O=C(O)Cc1nn(Cc2nc(-c3c(F)cccc3Cl)no2)c(=O)c2ccccc12 | 240 | 
O=C(O)Cc1nn(Cc2cc3cc(Cl)ccc3s2)c(=O)c2ccccc12 | 250 | 
O=C(O)Cc1nn(Cc2nc(-c3ccccc3)c(-c3ccccc3)o2)c(=O)c2ccccc12 | 4500 | 
O=C(O)Cc1nn(CC(=O)Nc2cccc(F)c2)c(=O)c2ccccc12 | 22 | 
Cc1ccccc1-c1noc(Cn2nc(CC(=O)O)c3ccccc3c2=O)n1 | 64 | inhibition (Rattus norvegicus [4]): inactive
O=C(O)Cc1nn(Cc2cc3cc(Br)ccc3s2)c(=O)c2ccccc12 | 1000 | 
O=C(O)Cc1nn(Cc2noc(-c3ccccc3Cl)n2)c(=O)c2ccccc12 | 28 | 
O=C(O)Cc1nn(CC(=O)Nc2cccc(C(F)(F)F)c2)c(=O)c2ccccc12 | 19 | 
O=C(O)Cc1nn(Cc2csc(-c3ccccc3)n2)c(=O)c2ccccc12 | 8200 | 
O=C(O)Cc1nn(Cc2cc3cc(F)ccc3s2)c(=O)c2ccccc12 | 150 | inhibition in vivo at 25 mg/kg (Rattus norvegicus [5]): 49%
O=C(O)Cc1nn(Cc2nc(-c3ccccc3Cl)no2)c(=O)c2ccccc12 | 23 | inhibition (Rattus norvegicus [4]): inactive; inhibition in vivo at 25 mg/kg (Rattus norvegicus [5]): 75%
O=C(O)Cc1nn(Cc2cc3ccccc3[nH]2)c(=O)c2ccccc12 | 870 | 
O=C(O)Cc1nn(Cc2ncc(-c3ccccc3)o2)c(=O)c2ccccc12 | 660 | 
O=C(O)Cc1nn(Cc2nc3cc(-c4ccccc4)ccc3o2)c(=O)c2ccccc12 | 6100 | 
O=C(O)Cc1nn(Cc2nc(-c3ccccc3F)no2)c(=O)c2ccccc12 | < 10 | inhibition in vivo at 25 mg/kg (Rattus norvegicus [5]): 69%
O=C(O)Cc1nn(Cc2nc(-c3ccccc3)ns2)c(=O)c2ccccc12 | 2200 | 
Cn1c(Cn2nc(CC(=O)O)c3ccccc3c2=O)nc2ccccc21 | 4200 | 
O=C(O)Cc1nn(Cc2nc(-c3ccccc3)co2)c(=O)c2ccccc12 | 3200 | 
O=C(O)Cc1nn(Cc2nc(-c3ccccc3)no2)c(=O)c2ccccc12 | 160 | 
